Measured values taken from ChEMBL document CHEMBL1122747, “Potential antitumor agents. 42. Structure-activity relationships for acridine-substituted dimethyl phosphoramidate derivatives of 9-anilinoacridine” (J Med Chem, 1984).

Assays:
P388 [1] = experiment: In vivo tumor cell selectivity (ILSmax values)for percentage increase in life span of treated animals over that of P388 tumor bearing untreated control animals; format: functional, Mus musculus
[2] = Binding affinity towards poly[d(A-T)] (fluorometric method); format: ADME
Summary of the method: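 Log R for binding to poly[d(A-T)] measured fluorometrically, corrected for quenching.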

P388 [3] = experiment: In vivo dose of drug needed for a percentage increase of 50% in life span of tumor-bearing mice compared to untreated controls after inoculation of 10e6 P388 leukemia cells; format: functional, Mus musculus
L1210 = experiment: In vitro test for 50% reduction of cell number (of control) after 70 hr incubation with cultures of murine L1210 leukemia cells; format: functional; conditions: Mus musculus, L1210, 70 h; read-out: ID50 (the source's name)
[4] = Lipophilicity (Rm) (liquid chromatography); format: physicochemical
Summary of the method: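 Rm is measured for drug cations at pH 2 by liquid-liquid chromatography on a cellulose support.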

P388 [5] = experiment: In vivo inhibition of P388 in mice for optimal (highest nonacutely toxic) dose (OD); format: functional, Mus musculus
Summary of the method: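 F1 (DBA/2J × C57BlJ) mice, 19-21 g, either sex, inoculated with 10^6 P388 leukemia cells on day 0. Drug given ip in 0.1 mL 30% aqueous ethanol on days 1, 5 and 9, as a solution or, at highest doses, as a sonicated suspension. Doses stepped down from a toxic level at 0.67-fold intervals. Groups of six mice; ILS relative to 20-30 controls. OD is the highest nonacutely toxic daily dose.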

P388 [6] = experiment: Dose of drug needed to provide a percentage increase in life span of tumor-bearing mice in vivo of […]% compared to untreated controls after inoculation of 10e6 P388 leukemia cells; h=ILS of >50% could not be obtained at any dose level; format: functional, organism-based; conditions: Mus musculus

Row | SMILES | Activity (P388 [1]) [%] | Log K [2] | D50 (P388 [3]) [mg/kg/day] | IC50 (L1210) [nM] | Rm [4] | OD (P388 [5]) [mg/kg/day] | D50 (P388 [6])
1 | CNC(=O)c1cccc2c(Nc3ccc(NS(C)(=O)=O)cc3OC)c3ccccc3nc12 | 127 | 5.54 | 8 | 270 | 0.06 | 30 | –
2 | COc1cc(NS(C)(=O)=O)ccc1Nc1c2ccccc2nc2ccccc12 [AMSACRINE] | 58 | 5.57 | 3 | – | 0.18 | – | –
3 | COc1cc(NS(C)(=O)=O)ccc1Nc1c2ccccc2nc2ccc(C)cc12 | 34 | 5.35 | – | 1400 | 0.4 | 69 | ILS not obtained
4 | COc1cc(NS(C)(=O)=O)ccc1Nc1c2ccccc2nc2c(C)cccc12 | 172 | 6.03 | 4 | 30 | 0.25 | 20 | –
5 | COP(=O)(Nc1ccc(Nc2c3ccccc3nc3cc([N+](=O)[O-])ccc23)cc1)OC | 22 | 6.73 | – | 74 | 0.14 | 8.9 | ILS not obtained
6 | Cc1ccc2c(Nc3ccc(NS(C)(=O)=O)cc3)c3ccccc3nc2c1 | 73 | 6.41 | 27 | 8 | 0.24 | 50 | –
7 | COc1cccc2c(Nc3ccc(NP(=O)(OC)OC)cc3)c3ccccc3nc12 | 50 | 6.53 | 45 | 20 | 0.33 | 45 | –
8 | COP(=O)(Nc1ccc(Nc2c3ccccc3nc3cc(C)ccc23)cc1)OC | 84 | 6.77 | 6 | 7 | 0.49 | 20 | –
9 | CNC(=O)c1cccc2c(Nc3ccc(NP(=O)(OC)OC)cc3)c3ccccc3nc12 | 56 | 6.46 | 60 | 97 | 0.18 | 66 | –
10 | CS(=O)(=O)Nc1ccc(Nc2c3ccccc3nc3cc(Br)ccc23)cc1 | 33 | 6.93 | – | 16 | 0.16 | 100 | ILS not obtained
11 | COc1cccc2c(Nc3ccc(NS(C)(=O)=O)cc3)c3ccccc3nc12 | 58 | 6.24 | 125 | 45 | 0.01 | 150 | –
12 | COc1cc(NS(C)(=O)=O)ccc1Nc1c2ccccc2nc2cc(Cl)ccc12 | 232 | 6.06 | 5 | 70 | 0.32 | 20 | –
13 | CS(=O)(=O)Nc1ccc(Nc2c3ccccc3nc3cc([N+](=O)[O-])ccc23)cc1 | 43 | 6.51 | – | 90 | -0.18 | 8.9 | ILS not obtained
14 | CS(=O)(=O)Nc1ccc(Nc2c3ccccc3nc3ccccc23)cc1 | 102 | – | 35 | 35 | 0 | 150 | –
15 | COP(=O)(Nc1ccc(Nc2c3ccccc3nc3cc(Br)ccc23)cc1)OC | 110 | 6.56 | 20 | 15 | 0.47 | 65 | –
16 | COc1cc(NS(C)(=O)=O)ccc1Nc1c2ccccc2nc2cc(Br)ccc12 | 133 | 6.29 | 4 | 50 | 0.34 | 20 | –
17 | COc1cc(NP(=O)(OC)OC)ccc1Nc1c2ccccc2nc2ccc(C)cc12 | 25 | 5.28 | – | 985 | 0.55 | 30 | ILS not obtained
18 | CNC(=O)c1cccc2c(Nc3ccc(NP(=O)(OC)OC)cc3OC)c3ccccc3nc12 | – | 5.94 | 13 | 18 | 0.28 | 30 | –

Row | SMILES | Activity (P388 [1]) [%] | Log K [2] | D50 (P388 [3]) [mg/kg/day] | IC50 (L1210) [nM] | Rm [4] | OD (P388 [5]) [mg/kg/day] | D50 (P388 [6])
19 | CS(=O)(=O)Nc1ccc(Nc2c3ccccc3nc3cc(N)ccc23)cc1 | 67 | 6.82 | 8 | 10 | -0.18 | 8.9 | –
20 | COc1cc(NP(=O)(OC)OC)ccc1Nc1c2ccccc2nc2c(OC)cccc12 | 76 | 6.09 | 6 | 12 | 0.47 | 9 | –
21 | COP(=O)(Nc1ccc(Nc2c3ccccc3nc3ccccc23)cc1)OC | 107 | 6.26 | 15 | 15 | 0.34 | 45 | –
22 | CNC(=O)c1cccc2c(Nc3ccc(NS(C)(=O)=O)cc3)c3ccccc3nc12 | 41 | 6.22 | – | 245 | -0.1 | 150 | ILS not obtained
23 | COc1cc(NP(=O)(OC)OC)ccc1Nc1c2ccccc2nc2cc(Br)ccc12 | 83 | 6.44 | 4 | 5 | 0.57 | 13.3 | –
24 | COc1ccc2nc3ccccc3c(Nc3ccc(NP(=O)(OC)OC)cc3)c2c1 | 38 | 6.25 | – | 920 | 0.29 | 45 | ILS not obtained
25 | COP(=O)(Nc1ccc(Nc2c3ccccc3nc3c(C)cccc23)cc1)OC | – | 6.75 | 9 | 9 | 0.46 | 20 | –
26 | COc1cc(NS(C)(=O)=O)ccc1Nc1c2ccccc2nc2c(OC)cccc12 | 139 | 5.94 | 8 | 40 | 0.19 | 30 | –
27 | COP(=O)(Nc1ccc(Nc2c3ccccc3nc3cc(S(C)(=O)=O)ccc23)cc1)OC | – | 5.63 | – | > 1500 | -0.14 | 150 | ILS not obtained
28 | COc1cc(NP(=O)(OC)OC)ccc1Nc1c2ccccc2nc2cc(Cl)ccc12 | 91 | 6.4 | 5.5 | 12 | 0.61 | 13.3 | –
29 | Cc1cccc2c(Nc3ccc(NS(C)(=O)=O)cc3)c3ccccc3nc12 | 75 | 6.52 | 50 | 17 | 0.07 | 66 | –
30 | COc1cc(NP(=O)(OC)OC)ccc1Nc1c2ccccc2nc2c(C)cccc12 | – | 6.16 | 3 | 18 | 0.44 | 8.9 | –
31 | Cc1ccc2nc3ccccc3c(Nc3ccc(NS(C)(=O)=O)cc3)c2c1 | 39 | 5.7 | – | 680 | 0.14 | 100 | ILS not obtained
32 | COP(=O)(Nc1ccc(Nc2c3ccccc3nc3cc(Cl)ccc23)cc1)OC | 62 | 7 | 35 | 16 | 0.46 | 45 | –
33 | CS(=O)(=O)Nc1ccc(Nc2c3ccccc3nc3cc(Cl)ccc23)cc1 | 53 | 6.89 | 60 | 50 | 0.14 | 65 | –
34 | COc1cc(NP(=O)(OC)OC)ccc1Nc1c2ccccc2nc2ccccc12 | 67 | 5.64 | 3.5 | 70 | 0.47 | 8.9 | –
35 | COP(=O)(Nc1ccc(Nc2c3ccccc3nc3cc(N)ccc23)cc1)OC | 58 | 6.9 | 5 | 385 | 0.06 | 5.9 | –
36 | COP(=O)(Nc1ccc(Nc2c3ccccc3nc3ccc(C)cc23)cc1)OC | 36 | 6.09 | – | 286 | 0.43 | 20 | ILS not obtained
